Source: PubChem BioAssay
A selection: hits, their analogues and other compounds. The true share with any hit is near 3%.
SENP1 FRET inh = blocks the human SENP1 SUMO protease catalytic domain | recombinant SENP1 catalytic domain, CyPet-SUMO1-YPet FRET cleavage | 360,000 compounds, 0.21% hits | AID 624204 | inhibition, % at 10 µM;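 active = inhibition at least 30% at 10 µM, raw YFP signal under a set limit, fluorescence ratio 0.5 to 1.5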
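System: Recombinant human SENP1 catalytic domain, His6-tagged | Incubation: Enzyme reaction for 50 min at room temperature, dark | Medium: Tris pH 8 with BME, BSA, NP40 and catalase | Also added: 25 nM SUMO1 FRET substrate | Compound: 10 µM single point, 0.5% DMSO | Measured by: FRET fluorescence in CFP and YFP emission channels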
Cardio protect = protects H9c2 cardiomyocytes from peroxide injury. H2O2 injury protection, ATPLite, 2 h. protection from H2O2 cell death, % at 20 µM. 360,000 compounds, 0.63% hits;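 active = compounds giving at least 50% protection of heart cells from peroxide-induced death in the single-dose screen, raw or plate-pattern-corrected value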
Exocytosis inh = lytic granule exocytosis inhibition | TALL-104 LAMP-1 surface exposure, flow cytometry; cells stimulated with thapsigargin and PMA | inhibition, % at 10 µM | 360,000 compounds, 0.66% hits;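 active = inhibition above about 55%, limit read from the data; inconclusive = no clear call, values can overlap the other calls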
Myeloid diff 2 = compounds promoting myeloid differentiation. AID 624256. calls only at 10 µM. ER-HoxA9 myeloid progenitors, lysozyme-GFP differentiation, flow cytometry. 360,000 compounds, 1% hits;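 active = normalized GFP-positive differentiation at or above the plate's own cutoff, the solvent-only control mean plus 3 SD; inconclusive = no clear call, values can overlap the other calls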;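 also: cells exposed to compound for four days before flow analysis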
HNF4A DNA FP = change in binding of human HNF4 alpha to DNA. 360,000 compounds, 0.3% hits. activity change, % at 10 µM. HNF4a-FITC DNA binding, fluorescence polarization, 1 h; in the data active = activity change above about 30%, passing the limit was not always enough
DSG3 Ab inh = inhibitors of pemphigus antibody binding to human desmoglein-3. P32926. DSG3-coupled beads, scFv-anti-DSG3-GFP binding, flow cytometry; active compounds read low. binding (percent of control), % at 10 µM. 310,000 compounds, 0.48% hits;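 active = binding more than 3 SD below its plate's average and above zero; inconclusive = below that plate limit but binding exactly zero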;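 also: hits lower antibody fragment binding to DSG3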
Target sequence (P32926 whole entry, looked up, the tested form may be a part): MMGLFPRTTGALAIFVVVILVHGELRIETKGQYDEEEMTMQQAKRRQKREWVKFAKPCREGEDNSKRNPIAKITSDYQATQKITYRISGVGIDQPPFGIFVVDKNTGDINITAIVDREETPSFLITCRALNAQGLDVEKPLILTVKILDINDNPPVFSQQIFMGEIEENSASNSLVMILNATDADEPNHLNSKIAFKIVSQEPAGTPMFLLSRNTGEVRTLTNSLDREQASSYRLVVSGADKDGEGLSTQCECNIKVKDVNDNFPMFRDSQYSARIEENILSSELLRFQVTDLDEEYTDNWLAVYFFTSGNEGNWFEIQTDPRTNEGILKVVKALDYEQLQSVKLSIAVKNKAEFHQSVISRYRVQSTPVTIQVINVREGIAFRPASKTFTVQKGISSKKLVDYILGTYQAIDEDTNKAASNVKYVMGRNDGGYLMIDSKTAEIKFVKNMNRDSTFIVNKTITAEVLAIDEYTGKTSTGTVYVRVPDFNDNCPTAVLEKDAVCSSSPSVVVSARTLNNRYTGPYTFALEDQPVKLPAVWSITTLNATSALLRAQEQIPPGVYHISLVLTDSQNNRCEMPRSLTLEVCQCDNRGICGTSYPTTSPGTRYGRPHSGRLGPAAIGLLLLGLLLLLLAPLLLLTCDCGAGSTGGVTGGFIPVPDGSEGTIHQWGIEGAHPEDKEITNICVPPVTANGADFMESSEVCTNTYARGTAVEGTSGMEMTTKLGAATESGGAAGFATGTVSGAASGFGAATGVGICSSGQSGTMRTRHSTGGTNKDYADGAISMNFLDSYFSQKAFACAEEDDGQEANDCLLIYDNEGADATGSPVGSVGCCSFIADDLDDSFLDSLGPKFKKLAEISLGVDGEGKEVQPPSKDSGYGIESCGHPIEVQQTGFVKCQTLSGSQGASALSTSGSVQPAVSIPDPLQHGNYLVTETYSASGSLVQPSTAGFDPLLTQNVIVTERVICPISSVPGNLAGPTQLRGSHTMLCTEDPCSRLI
Granule exo CP1 = lytic granule exocytosis inhibition; shares compounds with Exocytosis inh; TALL-104 cells, LAMP-1 externalization, flow cytometry; stimulated with PMA plus thapsigargin; inhibition, % at 10 µM; 1,500 compounds, 11% hits; in the data active = inhibition above about 60%
A number is an active result.

For C[C@@H]1CC=C[C@H]2[C@H]1C(=O)N(Cc1ccccc1)[C@H]2c1ccc(F)c(-c2ccc(N(C)C)cc2)c1 the results were SENP1 FRET inh inactive, Cardio protect inactive, Exocytosis inh inactive, Myeloid diff 2 inactive, HNF4A DNA FP inactive and DSG3 Ab inh inactive.
Screening COC(=O)[C@@H]1C[C@@]2(O)[C@H](O)[C@H](O)[C@H](O)C[C@H]2N1Cc1cccc2ccccc12 returned SENP1 FRET inh inactive, Cardio protect inactive, Exocytosis inh 69.9, Myeloid diff 2 inactive, HNF4A DNA FP inactive, DSG3 Ab inh inactive and Granule exo CP1 inactive.
For CCOCCCNC(=S)N1CCCN(c2nc3c(C)c(C)ccc3cc2C#N)CC1 the results were SENP1 FRET inh inactive, Cardio protect inactive, Exocytosis inh 90.6, Myeloid diff 2 inactive, HNF4A DNA FP inactive, DSG3 Ab inh inactive and Granule exo CP1 78.9.
Screening Cc1cc(N2CCN(c3ccccc3)CC2)nc2ccccc12 returned SENP1 FRET inh inactive, Cardio protect inactive, Exocytosis inh 89.4, Myeloid diff 2 inactive, HNF4A DNA FP inactive, DSG3 Ab inh inactive and Granule exo CP1 inactive.
`Cc1cc(C)cc(N2C(=O)CC(Sc3ccccc3C(=O)O)C2=O)c1` (centres undefined) gave SENP1 FRET inh inactive, Cardio protect inactive, Exocytosis inh 83.8, Myeloid diff 2 inactive, HNF4A DNA FP inactive, DSG3 Ab inh inactive and Granule exo CP1 inactive.
Cc1cc(F)ccc1S(=O)(=O)Nc1ccccc1C(=O)Nc1ccccc1-c1nc2ccccc2[nH]1 was read as SENP1 FRET inh inactive, Cardio protect inactive, Exocytosis inh 90.2, Myeloid diff 2 inactive, HNF4A DNA FP inactive, DSG3 Ab inh inactive and Granule exo CP1 94.2.
Screening CCCCc1nc(N2CCN(C(=O)c3ccco3)CC2)c(C#N)c2c1CCCC2 returned SENP1 FRET inh inactive, Cardio protect inactive, Exocytosis inh 79.4, Myeloid diff 2 inactive, HNF4A DNA FP inactive, DSG3 Ab inh inactive and Granule exo CP1 inactive.
Screening Cc1ccnc(NS(=O)(=O)c2ccc(NC(=O)c3ccc(Cl)cc3[N+](=O)[O-])cc2)n1 returned SENP1 FRET inh inactive, Cardio protect inactive, Exocytosis inh inactive, Myeloid diff 2 inactive, HNF4A DNA FP inactive and DSG3 Ab inh inactive.
CC(=O)Nc1ccc(NC(=O)CSc2nnc(C)n2-c2ccccc2)cc1 was read as SENP1 FRET inh inactive, Cardio protect inactive, Exocytosis inh inactive, Myeloid diff 2 inactive, HNF4A DNA FP inactive and DSG3 Ab inh inactive.
Screening Cc1ccc(S(=O)(=O)N2CCC(=O)c3ccccc32)cc1 returned SENP1 FRET inh inactive, Cardio protect inactive, Exocytosis inh inactive, Myeloid diff 2 inactive, HNF4A DNA FP inactive and DSG3 Ab inh inactive.
Cc1ccc(S(=O)(=O)c2cc3c(=O)n4ccccc4nc3n(C3CCCC3)c2=N)cc1 was read as SENP1 FRET inh inactive, Cardio protect inactive, Exocytosis inh 88.0, Myeloid diff 2 inactive, HNF4A DNA FP inactive and Granule exo CP1 inactive.
`O=C(NCc1ccco1)c1ccc2ccccc2n1` gave SENP1 FRET inh inactive, Cardio protect inactive, Exocytosis inh inactive, Myeloid diff 2 inactive, HNF4A DNA FP inactive and DSG3 Ab inh inactive.
COC(=O)c1sc(N2C(=O)C(O)=C(C(=O)c3ccc(C)o3)C2c2cc(OC)ccc2OC)nc1C (centres undefined) was read as SENP1 FRET inh inactive, Cardio protect inactive, Exocytosis inh inactive, Myeloid diff 2 inactive and HNF4A DNA FP inactive.
`COc1cccc2sc3ccc(NCc4ccc5c(c4)OCO5)cc3c(=O)c12` gave SENP1 FRET inh inactive, Cardio protect inactive, Exocytosis inh inactive, Myeloid diff 2 inactive, HNF4A DNA FP inactive and DSG3 Ab inh inactive.
O=C(Nc1ccc(-c2nc3ccccc3[nH]2)cc1)c1ccccc1NS(=O)(=O)c1ccc(F)cc1 was read as SENP1 FRET inh inactive, Cardio protect inactive, Exocytosis inh 67.8, Myeloid diff 2 inactive, HNF4A DNA FP inactive, DSG3 Ab inh inactive and Granule exo CP1 inactive.
For Cc1cc(NS(=O)(=O)c2ccc(NC(=O)c3ccccc3F)cc2)no1 the results were SENP1 FRET inh inactive, Cardio protect inactive, Exocytosis inh inactive, Myeloid diff 2 inactive, HNF4A DNA FP inactive and DSG3 Ab inh inactive.
COc1ccc(C2=NS(=O)(=O)N(C)C(C(=O)NCc3ccccn3)=C2)cc1OC was read as SENP1 FRET inh inactive, Cardio protect inactive, Exocytosis inh inactive, Myeloid diff 2 inactive, HNF4A DNA FP inactive and DSG3 Ab inh inactive.
CC(=O)c1ccc(-c2cc([C@H]3[C@H]4C=CC[C@@H](C)[C@@H]4C(=O)N3Cc3ccccc3)ccc2F)cc1 was read as SENP1 FRET inh inactive, Cardio protect inactive, Exocytosis inh 58.1, Myeloid diff 2 inactive, HNF4A DNA FP inactive and Granule exo CP1 inactive.
`CC(C)[C@H](NC(=O)OCc1ccccc1)C(=O)N[C@@H](Cc1c[nH]c2ccccc12)C(=O)O` gave SENP1 FRET inh inactive, Cardio protect inactive, Exocytosis inh inactive, Myeloid diff 2 inactive, HNF4A DNA FP inactive and DSG3 Ab inh inactive.
COc1ccc(C(C)=O)cc1CN(c1ccccc1OC)S(=O)(=O)c1cccs1 was read as SENP1 FRET inh inactive, Cardio protect inactive, Exocytosis inh 91.9, Myeloid diff 2 inactive, HNF4A DNA FP inactive, DSG3 Ab inh inactive and Granule exo CP1 inactive.
For O=C(Nc1ccc(S(=O)(=O)NCc2ccco2)cc1)c1ccc2ccccc2n1 the results were SENP1 FRET inh inactive, Cardio protect inactive, Exocytosis inh 97.7, Myeloid diff 2 inactive, HNF4A DNA FP inactive and Granule exo CP1 inactive.
For Cc1ccc(C(=O)NC2CC(C)(C)NC(C)(C)C2)cc1S(=O)(=O)N1CCCCC1 the results were SENP1 FRET inh inactive, Cardio protect inactive, Exocytosis inh inactive, Myeloid diff 2 inactive, HNF4A DNA FP inactive and DSG3 Ab inh inactive.
C[C@@H]1ON(C)[C@H]2C[C@H]3c4cc(-c5cccc(F)c5)ccc4CCN3C(=O)[C@@H]12 was read as SENP1 FRET inh inactive, Cardio protect inactive, Exocytosis inh inactive, Myeloid diff 2 inactive, HNF4A DNA FP inactive and DSG3 Ab inh inactive.
CCCCn1c(NS(=O)(=O)c2ccc(C)cc2)c(S(=O)(=O)c2ccccc2)c2nc3ccccc3nc21 was read as SENP1 FRET inh inactive, Cardio protect inactive, Exocytosis inh 67.9, Myeloid diff 2 inconclusive, HNF4A DNA FP inactive, DSG3 Ab inh inactive and Granule exo CP1 inactive.
For O=C(CN(C(=O)Cn1nnc(-c2ccc(F)cc2)n1)c1ccc(F)cc1)NC1CCCC1 the results were SENP1 FRET inh inactive, Cardio protect inactive, Exocytosis inh inactive, Myeloid diff 2 inactive, HNF4A DNA FP inactive and DSG3 Ab inh inactive.
`N=c1c(C(=O)NC2CCCCC2)cc2c(=O)n3ccccc3nc2n1Cc1ccccc1` gave SENP1 FRET inh inactive, Cardio protect inactive, Exocytosis inh inactive, Myeloid diff 2 inactive, HNF4A DNA FP inactive and DSG3 Ab inh inactive.
